Experimental findings from ChEMBL document CHEMBL5696442, “Discovery of type II inhibitors of TGFβ-activated kinase 1 (TAK1) and mitogen-activated protein kinase kinase kinase kinase 2 (MAP4K2)” (J Med Chem, 2015) are described below.

Each structure is given as a SMILES string.

Holding throughout (format): cell-based
Experiment [1] addresses Tyrosine-protein kinase Yes (Homo sapiens) (UniProt P07947). In words: Inhibition of YES ACT labeling site in human A-375 cells at 0.5 uM by KiNativ Profiling analysis relative to control.
For experiment [2], the target named is Serine/threonine-protein kinase 25 (Homo sapiens) (UniProt O00506). In words: Inhibition of YSK1 ACT labeling site in human A-375 cells at 5 uM by KiNativ Profiling analysis relative to control.
The target of experiment [3] is T1, Serine/threonine-protein kinase Nek9 (Homo sapiens) (UniProt Q8TD19).
T1 sequence (whole entry): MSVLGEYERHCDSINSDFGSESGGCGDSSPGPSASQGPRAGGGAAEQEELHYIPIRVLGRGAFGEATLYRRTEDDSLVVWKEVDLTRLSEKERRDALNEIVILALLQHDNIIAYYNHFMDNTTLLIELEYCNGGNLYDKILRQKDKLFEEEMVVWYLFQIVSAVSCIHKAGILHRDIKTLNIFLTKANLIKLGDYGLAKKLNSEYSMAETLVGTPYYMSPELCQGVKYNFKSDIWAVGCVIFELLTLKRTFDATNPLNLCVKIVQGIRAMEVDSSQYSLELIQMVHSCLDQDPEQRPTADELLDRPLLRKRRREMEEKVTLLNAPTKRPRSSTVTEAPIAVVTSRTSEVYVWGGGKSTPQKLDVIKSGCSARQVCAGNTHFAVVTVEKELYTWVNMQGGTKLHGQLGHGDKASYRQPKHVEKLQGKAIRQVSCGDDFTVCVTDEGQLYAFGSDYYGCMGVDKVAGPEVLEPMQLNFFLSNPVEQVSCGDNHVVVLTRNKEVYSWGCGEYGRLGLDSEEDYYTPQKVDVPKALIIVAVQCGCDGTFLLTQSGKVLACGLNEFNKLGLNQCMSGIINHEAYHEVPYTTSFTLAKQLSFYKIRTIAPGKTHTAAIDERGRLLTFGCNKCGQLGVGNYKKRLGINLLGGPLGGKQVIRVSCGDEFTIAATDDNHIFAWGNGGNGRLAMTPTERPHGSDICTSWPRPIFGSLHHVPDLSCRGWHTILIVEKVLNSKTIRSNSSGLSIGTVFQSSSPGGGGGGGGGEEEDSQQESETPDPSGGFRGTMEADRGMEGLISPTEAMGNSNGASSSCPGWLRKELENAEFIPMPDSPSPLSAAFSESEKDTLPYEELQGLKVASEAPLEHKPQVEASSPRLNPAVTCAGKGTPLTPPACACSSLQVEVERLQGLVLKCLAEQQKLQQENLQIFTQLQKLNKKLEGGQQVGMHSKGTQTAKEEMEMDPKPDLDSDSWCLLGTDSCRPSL
Kind of experiment: Inhibition of NEK9 Lys1 labeling site harbouring RTEDDSLVVWKEVDLTR in human A-375 cells at 5 uM by KiNativ Profiling analysis relative to control.

The target in experiment [4] is Cyclin-dependent kinase 1 (Homo sapiens) (UniProt P06493). Kind of experiment: Inhibition of CDC2 Lys2 labeling site harbouring DLKPQNLLIDDKGTIK in human A-375 cells at 0.5 uM by KiNativ Profiling analysis relative to control. Summed up: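 Live A375 melanoma cells were treated with compound at 5 or 0.5 μM. The cells were then lysed, and the lysates were labeled with a lysine-reactive ATP or ADP-biotin acyl probe (KiNativ). Inhibition is the compound's protection of each kinase labeling-site peptide from probe labeling, relative to untreated control.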

Experiment [5] concerns the target T1, Serine/threonine-protein kinase Nek9 (Homo sapiens). Kind of experiment: Inhibition of NEK9 Lys1 labeling site harbouring TEDDSLVVWKEVDLTR in human A-375 cells at 0.5 uM by KiNativ Profiling analysis relative to control.
The target of experiment [6] is Cyclin-dependent kinase 18 (Homo sapiens) (UniProt Q07002). Kind of experiment: Inhibition of PCTAIRE3 Lys1 labeling site harbouring SKLTENLVALKEIRLEHEEGAPCTAIR in human A-375 cells at 0.5 uM by KiNativ Profiling analysis relative to control. Summed up:
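Live A375 melanoma cells were treated with compound at 5 or 0.5 μM, then lysed. Lysates were labeled with a lysine-reactive ATP or ADP-biotin probe. Read-out was the compound's protection of kinase labeling sites from probe labeling (KiNativ).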

Experiment [7] concerns the target Phosphatidylinositol 4-kinase beta (Homo sapiens) (UniProt Q9UBF8). In words: Inhibition of PI4KB ATP labeling site harbouring VPHTQAVVLNSKDK in human A-375 cells at 0.5 uM by KiNativ Profiling analysis relative to control.
Experiment [8] has as its target Cyclin-dependent kinase 10 (Homo sapiens) (UniProt Q15131). Kind of experiment: Inhibition of CDK10 Lys2 labeling site in human A-375 cells at 0.05 uM by KiNativ Profiling analysis relative to control.
Experiment [9] addresses Casein kinase I isoform delta (Homo sapiens) (UniProt P48730). Kind of experiment: Inhibition of CK1delta Lys2 labeling site in human A-375 cells at 0.05 uM by KiNativ Profiling analysis relative to control.
The target of experiment [10] is T2, Mitogen-activated protein kinase kinase kinase 7 (Homo sapiens) (UniProt O43318).
T2 sequence (whole entry): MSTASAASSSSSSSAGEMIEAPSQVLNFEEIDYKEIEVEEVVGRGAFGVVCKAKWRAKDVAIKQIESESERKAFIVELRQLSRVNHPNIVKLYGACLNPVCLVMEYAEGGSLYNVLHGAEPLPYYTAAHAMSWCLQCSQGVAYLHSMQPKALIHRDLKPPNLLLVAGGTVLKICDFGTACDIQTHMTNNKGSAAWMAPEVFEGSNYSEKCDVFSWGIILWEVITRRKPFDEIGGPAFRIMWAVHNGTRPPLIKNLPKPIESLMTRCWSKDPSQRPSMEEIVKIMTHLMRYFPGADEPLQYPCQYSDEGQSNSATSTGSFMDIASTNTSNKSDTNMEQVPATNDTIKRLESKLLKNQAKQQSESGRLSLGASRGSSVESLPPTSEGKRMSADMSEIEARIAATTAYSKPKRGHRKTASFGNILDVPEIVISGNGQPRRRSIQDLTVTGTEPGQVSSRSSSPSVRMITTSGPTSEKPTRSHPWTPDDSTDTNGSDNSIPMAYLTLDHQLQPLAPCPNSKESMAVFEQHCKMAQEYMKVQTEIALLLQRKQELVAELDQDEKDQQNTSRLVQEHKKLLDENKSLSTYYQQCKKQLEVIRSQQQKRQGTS
In words: Inhibition of TAK1 Lys2 labeling site in human A-375 cells at 0.05 uM by KiNativ Profiling analysis relative to control.

Casein kinase I isoform delta (Homo sapiens), sequence (P48730 whole entry, looked up, canonical isoform): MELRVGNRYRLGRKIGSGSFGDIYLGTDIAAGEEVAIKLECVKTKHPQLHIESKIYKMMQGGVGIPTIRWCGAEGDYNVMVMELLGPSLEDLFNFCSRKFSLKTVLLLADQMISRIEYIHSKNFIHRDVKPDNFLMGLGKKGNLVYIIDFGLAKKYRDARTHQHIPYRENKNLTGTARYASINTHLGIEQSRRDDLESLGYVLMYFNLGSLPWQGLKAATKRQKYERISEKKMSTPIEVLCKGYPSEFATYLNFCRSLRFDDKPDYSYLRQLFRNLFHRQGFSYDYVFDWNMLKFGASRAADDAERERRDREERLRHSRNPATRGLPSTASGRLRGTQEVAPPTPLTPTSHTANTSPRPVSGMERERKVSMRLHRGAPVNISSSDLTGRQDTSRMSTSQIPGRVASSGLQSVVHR
Phosphatidylinositol 4-kinase beta (Homo sapiens), sequence (Q9UBF8 2-816 limits assumed): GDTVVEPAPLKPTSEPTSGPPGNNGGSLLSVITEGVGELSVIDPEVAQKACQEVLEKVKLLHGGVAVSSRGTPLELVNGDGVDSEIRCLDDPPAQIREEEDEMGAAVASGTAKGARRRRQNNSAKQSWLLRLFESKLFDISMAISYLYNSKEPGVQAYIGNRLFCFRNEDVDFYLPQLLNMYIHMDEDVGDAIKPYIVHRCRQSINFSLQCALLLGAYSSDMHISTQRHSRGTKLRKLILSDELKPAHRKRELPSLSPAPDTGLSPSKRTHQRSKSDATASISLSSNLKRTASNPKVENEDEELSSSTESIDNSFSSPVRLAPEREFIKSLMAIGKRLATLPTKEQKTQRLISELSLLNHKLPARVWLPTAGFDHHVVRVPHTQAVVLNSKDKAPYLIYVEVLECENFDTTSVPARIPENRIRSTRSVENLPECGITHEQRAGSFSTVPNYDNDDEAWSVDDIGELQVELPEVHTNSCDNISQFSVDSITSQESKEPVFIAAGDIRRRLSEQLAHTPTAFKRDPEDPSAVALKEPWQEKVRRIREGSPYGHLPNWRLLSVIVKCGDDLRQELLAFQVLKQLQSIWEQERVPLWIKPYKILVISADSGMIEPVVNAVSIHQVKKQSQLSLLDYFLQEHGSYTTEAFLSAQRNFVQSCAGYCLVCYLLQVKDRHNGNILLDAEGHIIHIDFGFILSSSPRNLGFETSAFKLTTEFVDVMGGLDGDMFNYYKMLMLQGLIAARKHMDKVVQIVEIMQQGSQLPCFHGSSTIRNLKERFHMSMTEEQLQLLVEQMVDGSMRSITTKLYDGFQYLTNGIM
Cyclin-dependent kinase 10 (Homo sapiens), sequence (Q15131 whole entry, canonical isoform): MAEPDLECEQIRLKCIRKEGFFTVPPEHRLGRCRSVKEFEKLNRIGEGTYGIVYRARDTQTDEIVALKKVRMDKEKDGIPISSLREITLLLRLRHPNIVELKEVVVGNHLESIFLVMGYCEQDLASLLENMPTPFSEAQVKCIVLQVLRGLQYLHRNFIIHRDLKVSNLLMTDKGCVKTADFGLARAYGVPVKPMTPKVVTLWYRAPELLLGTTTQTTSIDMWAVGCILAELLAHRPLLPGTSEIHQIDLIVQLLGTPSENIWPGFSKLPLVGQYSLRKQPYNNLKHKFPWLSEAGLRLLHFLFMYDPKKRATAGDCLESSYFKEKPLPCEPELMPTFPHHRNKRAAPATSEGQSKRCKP
Serine/threonine-protein kinase 25 (Homo sapiens), sequence (O00506 whole entry, looked up): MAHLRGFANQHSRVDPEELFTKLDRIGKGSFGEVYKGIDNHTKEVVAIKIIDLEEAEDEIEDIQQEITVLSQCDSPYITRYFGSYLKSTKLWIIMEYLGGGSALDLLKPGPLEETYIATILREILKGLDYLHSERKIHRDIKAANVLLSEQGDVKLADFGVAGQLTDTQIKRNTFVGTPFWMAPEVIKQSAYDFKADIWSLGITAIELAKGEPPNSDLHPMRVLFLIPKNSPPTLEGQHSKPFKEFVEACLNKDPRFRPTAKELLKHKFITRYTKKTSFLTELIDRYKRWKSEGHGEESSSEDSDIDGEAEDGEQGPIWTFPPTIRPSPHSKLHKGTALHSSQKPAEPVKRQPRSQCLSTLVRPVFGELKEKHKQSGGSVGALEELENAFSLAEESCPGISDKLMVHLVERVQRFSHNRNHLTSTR
Cyclin-dependent kinase 1 (Homo sapiens), sequence (P06493 whole entry, looked up): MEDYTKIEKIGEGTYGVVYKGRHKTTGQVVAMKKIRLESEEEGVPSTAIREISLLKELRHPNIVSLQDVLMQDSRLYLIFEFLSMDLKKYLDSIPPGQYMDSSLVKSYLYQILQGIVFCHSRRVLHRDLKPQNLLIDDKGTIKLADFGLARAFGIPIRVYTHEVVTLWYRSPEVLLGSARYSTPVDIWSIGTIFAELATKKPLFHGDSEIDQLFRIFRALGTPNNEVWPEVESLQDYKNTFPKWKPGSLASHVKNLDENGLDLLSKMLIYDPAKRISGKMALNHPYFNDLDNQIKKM
Cyclin-dependent kinase 18 (Homo sapiens), sequence (Q07002 whole entry): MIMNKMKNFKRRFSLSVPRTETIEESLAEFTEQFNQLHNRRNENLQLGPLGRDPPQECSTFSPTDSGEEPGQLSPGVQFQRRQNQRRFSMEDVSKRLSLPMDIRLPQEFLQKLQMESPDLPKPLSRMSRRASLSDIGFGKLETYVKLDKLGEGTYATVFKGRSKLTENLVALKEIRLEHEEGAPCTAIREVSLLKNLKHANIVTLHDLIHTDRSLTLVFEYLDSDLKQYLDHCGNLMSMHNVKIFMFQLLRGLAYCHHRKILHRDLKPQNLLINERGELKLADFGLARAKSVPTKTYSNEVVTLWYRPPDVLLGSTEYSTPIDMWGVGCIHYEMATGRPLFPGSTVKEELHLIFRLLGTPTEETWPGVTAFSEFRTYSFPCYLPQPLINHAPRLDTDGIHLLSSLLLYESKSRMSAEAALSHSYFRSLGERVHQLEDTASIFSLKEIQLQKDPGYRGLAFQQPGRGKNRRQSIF
Tyrosine-protein kinase Yes (Homo sapiens), sequence (P07947 2-543 limits assumed): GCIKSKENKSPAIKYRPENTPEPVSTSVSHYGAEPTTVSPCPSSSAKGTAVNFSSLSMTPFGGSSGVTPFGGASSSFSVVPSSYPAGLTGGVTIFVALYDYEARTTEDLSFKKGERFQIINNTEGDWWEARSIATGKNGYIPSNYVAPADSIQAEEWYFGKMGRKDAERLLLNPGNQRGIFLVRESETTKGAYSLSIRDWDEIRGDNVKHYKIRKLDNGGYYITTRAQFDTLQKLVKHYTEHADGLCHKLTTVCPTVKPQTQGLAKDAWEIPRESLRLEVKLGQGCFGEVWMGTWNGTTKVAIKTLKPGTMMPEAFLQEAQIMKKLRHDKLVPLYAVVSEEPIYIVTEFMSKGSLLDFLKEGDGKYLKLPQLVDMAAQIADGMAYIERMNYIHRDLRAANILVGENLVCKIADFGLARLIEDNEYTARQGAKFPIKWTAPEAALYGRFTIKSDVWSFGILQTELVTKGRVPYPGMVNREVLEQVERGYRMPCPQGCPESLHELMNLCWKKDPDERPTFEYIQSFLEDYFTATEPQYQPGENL

Take `CCN1CCN(Cc2ccc(NC(=O)c3ccc(C)c(/C=C/c4cnc5[nH]ccc5c4OC)c3)cc2C(F)(F)F)CC1`: the inhibition is 72.6% in experiment [1]; 13.7% in experiment [2]; 21% in experiment [3]; 6.3% in [4]; -5% in experiment [5]; 2.4% in experiment [6]. Besides, the inhibition in experiment [7] is -4.3%; in experiment [8] it was 30.7%; in experiment [9], -9.6%; in [10], 71.8%.
In the case of `CCN1CCN(Cc2ccc(NC(=O)c3ccc(C)c(Oc4ccnc5[nH]ccc45)c3)cc2C(F)(F)F)CC1`, the inhibition in [1] is 36.5%; in experiment [2] it was 35.1%; in experiment [3], -3.9%; in experiment [4], 13.7%; in experiment [5], -1.5%; in [6], 6.9%. Besides, the inhibition in [7] was 6.9%; in [8], 7.8%; in [9] it was -0.7%; in experiment [10], 88.7%.

As a reminder, the inhibition is the relative decrease from the control value, in per cent.
